Measured values reported in ChEMBL document CHEMBL2057186, “Application of the bicyclo[1.1.1]pentane motif as a nonclassical phenyl ring bioisostere in the design of a potent and orally active γ-secretase inhibitor” (J Med Chem, 2012).
≈ marks a conversion by molar mass, not a printed value.

How the values were obtained:
Mus musculus [1] = experiment: Antialzheimer activity in 129/sve mouse assessed as reduction in amyloid beta42 level in brain at 30 mg/kg, po administered as single dose measured at 5 hrs by ELISA relative to vehicle treated control; format: functional; set-up: scale not given: the % may be the effect or the level left
In short: (§1)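 Wild-type male 129/sve mice received a single oral dose in Phosal 50 PG/Tween 80 vehicle. Aβ40 was measured in brain, CSF and plasma and Aβ42 in brain over a time course. Levels are expressed as % of vehicle-treated animals. Values are mean ± SEM, n = 5 or 8 per time point.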

Mus musculus [2] = experiment: Antialzheimer activity in 129/sve mouse assessed as reduction in amyloid beta40 level in CSF at 30 mg/kg, po administered as single dose measured at 1 hr by ELISA relative to vehicle treated control; format: functional; set-up: scale not given: the % may be the effect or the level left; in short: as §1
[3] = AUC (last) in 129/sve mouse plasma at 30 mg/kg, po administered as single dose by LC-MS/MS analysis; format: ADME, organism-based; set-up: dose 30 mg/kg, route oral, time 0 - last
In short: (§2)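 Wild-type male 129/sve mice received a single oral dose in 98% (v/v) Phosal 50 PG / 2% Tween 80. Drug was measured in plasma, brain and CSF. Study was nonserial, so AUC came from mean matrix concentrations at each time point. Values are mean ± SD (n = 4 or 5).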

[4] = AUC (last) in 129/sve mouse brain at 30 mg/kg, po administered as single dose by LC-MS/MS analysis; format: ADME, organism-based; set-up: time 0 - last, dose 30 mg/kg, route oral; in short: as §2
[5] = AUC (last) in 129/sve mouse cerebrospinal fluid at 30 mg/kg, po administered as single dose by LC-MS/MS analysis; format: ADME, organism-based; set-up: time 0 - last, dose 30 mg/kg, route oral; in short: as §2
[6] = Fraction unbound in 129/sve mouse plasma at 30 mg/kg, po administered as single dose; format: ADME, organism-based; set-up: dose 30 mg/kg, route oral
[7] = Fraction unbound in 129/sve mouse brain at 30 mg/kg, po administered as single dose; format: ADME, organism-based; set-up: dose 30 mg/kg, route oral
Hepatocyte = experiment: Apparent total intrinsic clearance in human hepatocytes assessed per million cells; format: ADME, cell-based
[8] = Apparent permeability from apical to basal side of dog RRCK cells; format: ADME, cell-based, Canis lupus familiaris, MDCKII-LE; conditions: MDCK
In short: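 Absorptive (A to B) permeability was measured in RRCK cells, a Madin–Darby canine kidney subline isolated for low transporter activity. It estimates intrinsic passive permeability.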

[9] = Kinetic solubility of the solubility of the compound at pH 6.5; format: physicochemical; conditions: buffer, read-out: Kinetic_solubility
In short: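 Kinetic solubility was measured in aqueous buffer at pH 6.5.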

[10] = Thermodynamic solubility of the compound at pH 6.5; format: physicochemical; conditions: buffer, read-out: Therm_solubility
In short: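 Thermodynamic solubility was measured in aqueous buffer at pH 6.5 and at pH 7.4.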

P-gp = experiment: Efflux ratio of apparent permeability from basal to apical side to apical to basal side of MDCK cells expressing human P-gp; format: ADME, cell-based, Canis lupus familiaris; conditions: dog, MDCK-MDR1
In short: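 Monolayers were MDCK cells transfected with the human P-glycoprotein (MDR1) gene. Permeability was measured basolateral-to-apical and apical-to-basolateral, and the BA/AB ratio was reported.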

Cytochrome P450 2C19 = Cytochrome P450 2C19 (Homo sapiens, UniProt P33261); experiment: Inhibition of CYP2C19 in human liver microsomes using (S)-mephenytoin as substrate; format: ADME, Microsome
Cytochrome P450 2D6 = Cytochrome P450 2D6 (Homo sapiens, UniProt P10635); experiment: Inhibition of CYP2D6 in human liver microsomes using dextromethorphan as substrate; format: ADME, Microsome
Cytochrome P450 3A4 = Cytochrome P450 3A4 (Homo sapiens, UniProt P08684); experiment: Inhibition of CYP3A4 in human liver microsomes using midazolam as substrate; format: ADME, Microsome
[11] = target: Voltage-gated inwardly rectifying potassium channel KCNH2 (Homo sapiens, UniProt Q12809); experiment: Displacement of dofetilide from human ERG
Liver microsomes = experiment: Drug metabolism in human liver microsomes assessed as GSH/GSH-EE adduct formation after 60 mins by LC/MS/MS analysis; format: ADME, Microsome; conditions: 1 h
[12] = Cmax in Sprague-Dawley rat at 5 mg/kg, po; format: ADME, organism-based; set-up: dose 5 mg/kg, route oral; conditions: in vivo
In short: (§3)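 Female rats were dosed once, 1 mg/kg iv (2 mL/kg, 0.5 mg/mL) or 5 mg/kg po (10 mL/kg, 0.5 mg/mL). Vehicle was 40% (w/v) hydroxypropyl-β-cyclodextrin. Plasma was sampled to 24 h. Values are means ± SEM (n = 3).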

[13] = Tmax in Sprague-Dawley rat at 5 mg/kg, po; format: ADME, organism-based; set-up: dose 5 mg/kg, route oral; conditions: in vivo; in short: as §3
[14] = AUC (0 to 24 hrs) in Sprague-Dawley rat at 1 mg/kg, iv; format: ADME, organism-based; set-up: time < 24 hr, dose 1 mg/kg, route intravenous; conditions: plasma
In short: (§4)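 Single-dose PK in female rats; iv at 1 mg/kg (2 mL/kg, 0.5 mg/mL) and po at 5 mg/kg (10 mL/kg, 0.5 mg/mL), both formulated in 40% (w/v) hydroxypropyl-β-cyclodextrin.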

[15] = AUC (0 to 24 hrs) in Sprague-Dawley rat at 5 mg/kg, po; format: ADME, organism-based; set-up: time < 24 hr, dose 5 mg/kg, route oral; conditions: plasma; in short: as §4
[16] = Half life in Sprague-Dawley rat at 1 mg/kg, iv; format: ADME, organism-based; set-up: dose 1 mg/kg, route intravenous; conditions: in vivo; in short: as §3
[17] = Plasma clearance in Sprague-Dawley rat at 1 mg/kg, iv; format: ADME, organism-based; set-up: dose 1 mg/kg, route intravenous; in short: as §3
[18] = Volume of distribution at steady state in Sprague-Dawley rat at 1 mg/kg, iv; format: ADME, organism-based; set-up: dose 1 mg/kg, route intravenous; conditions: in vivo, read-out: Vdss; in short: as §3
[19] = Oral bioavailability in Sprague-Dawley rat at 5 mg/kg; format: ADME, organism-based; conditions: in vivo; in short: as §3
[20] = Ratio of drug level in brain to plasma in Sprague-Dawley rat; format: ADME; conditions: read-out: BPR
[21] = Ratio of fraction unbound in brain to fraction unbound in plasma in Sprague-Dawley rat; format: ADME
[22] = Cmax in 129/sve mouse plasma at 30 mg/kg, po administered as single dose by LC-MS/MS analysis; format: ADME, organism-based; set-up: dose 30 mg/kg, route oral
In short: (§5)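 Single-dose oral PK in wild-type male 129/sve mice. Formulation was 98% (v/v) Phosal 50 PG with 2% Tween 80. Compound was measured in plasma, brain and CSF. Values are means ± standard deviations (n = 4 or 5).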

[23] = Tmax in 129/sve mouse plasma at 30 mg/kg, po administered as single dose by LC-MS/MS analysis; format: ADME, organism-based; set-up: dose 30 mg/kg, route oral; in short: as §5
[24] = Cmax in 129/sve mouse brain at 30 mg/kg, po administered as single dose by LC-MS/MS analysis; format: ADME, organism-based; set-up: dose 30 mg/kg, route oral; in short: as §5
[25] = Tmax in 129/sve mouse brain at 30 mg/kg, po administered as single dose by LC-MS/MS analysis; format: ADME, organism-based; set-up: dose 30 mg/kg, route oral; in short: as §5
[26] = Ratio of unbound fraction in brain to unbound fraction in plasma in 129/sve mouse at 30 mg/kg, po administered as single dose by LC-MS/MS analysis; format: ADME, organism-based; set-up: dose 30 mg/kg, route oral; conditions: in vivo
In short: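 Single oral dose of 30 mg/kg in wild-type male 129/sve mice, formulated in 98% (v/v) Phosal 50 PG with 2% Tween 80. Brain, CSF and plasma were sampled nonserially over time, and AUC was taken from mean matrix concentrations. Brain availability = (f_u,brain × [brain]) / (f_u,plasma × [plasma]), with n = 4–5 per group.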

[27] = Cmax in 129/sve mouse cerebrospinal fluid at 30 mg/kg, po administered as single dose by LC-MS/MS analysis; format: ADME, organism-based; set-up: dose 30 mg/kg, route oral; in short: as §5
Mus musculus [28] = experiment: Antialzheimer activity in 129/sve mouse assessed as reduction in amyloid beta40 level in brain at 30 mg/kg, po administered as single dose measured at 5 hrs by ELISA relative to vehicle treated control; format: functional; set-up: scale not given: the % may be the effect or the level left; in short: as §1
Gamma-secretase = experiment: Inhibition of gamma secretase-mediated amyloid beta42 production in human H4 cells expressing human wild-type APP

Chain of Cytochrome P450 2C19 (P33261 whole entry): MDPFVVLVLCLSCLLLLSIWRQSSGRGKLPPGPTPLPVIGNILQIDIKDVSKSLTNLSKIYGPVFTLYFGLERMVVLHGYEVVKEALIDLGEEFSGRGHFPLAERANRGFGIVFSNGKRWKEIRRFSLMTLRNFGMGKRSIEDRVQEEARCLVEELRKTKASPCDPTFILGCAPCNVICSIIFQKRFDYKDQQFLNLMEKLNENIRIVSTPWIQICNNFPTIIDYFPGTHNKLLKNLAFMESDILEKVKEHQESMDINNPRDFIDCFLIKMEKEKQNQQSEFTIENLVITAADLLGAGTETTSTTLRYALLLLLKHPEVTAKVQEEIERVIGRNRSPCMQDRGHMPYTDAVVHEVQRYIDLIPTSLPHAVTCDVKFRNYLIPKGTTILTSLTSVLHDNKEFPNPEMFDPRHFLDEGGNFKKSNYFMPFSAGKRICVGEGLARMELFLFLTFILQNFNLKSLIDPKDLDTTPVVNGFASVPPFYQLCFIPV
Chain of Cytochrome P450 2D6 (P10635 whole entry): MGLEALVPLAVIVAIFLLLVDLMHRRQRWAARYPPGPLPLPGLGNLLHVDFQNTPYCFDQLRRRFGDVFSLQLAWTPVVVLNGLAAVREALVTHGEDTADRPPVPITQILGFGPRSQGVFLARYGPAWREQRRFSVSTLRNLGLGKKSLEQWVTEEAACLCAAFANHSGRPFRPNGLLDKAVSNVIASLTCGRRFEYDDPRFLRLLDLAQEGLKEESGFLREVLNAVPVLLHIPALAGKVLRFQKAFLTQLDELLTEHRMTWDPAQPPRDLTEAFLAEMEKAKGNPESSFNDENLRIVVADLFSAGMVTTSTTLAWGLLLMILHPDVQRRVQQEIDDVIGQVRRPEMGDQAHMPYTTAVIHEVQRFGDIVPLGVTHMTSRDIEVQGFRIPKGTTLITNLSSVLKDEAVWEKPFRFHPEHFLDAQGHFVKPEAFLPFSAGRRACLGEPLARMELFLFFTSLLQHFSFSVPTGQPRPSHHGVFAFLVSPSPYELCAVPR
Chain of Voltage-gated inwardly rectifying potassium channel KCNH2 (Q12809 whole entry): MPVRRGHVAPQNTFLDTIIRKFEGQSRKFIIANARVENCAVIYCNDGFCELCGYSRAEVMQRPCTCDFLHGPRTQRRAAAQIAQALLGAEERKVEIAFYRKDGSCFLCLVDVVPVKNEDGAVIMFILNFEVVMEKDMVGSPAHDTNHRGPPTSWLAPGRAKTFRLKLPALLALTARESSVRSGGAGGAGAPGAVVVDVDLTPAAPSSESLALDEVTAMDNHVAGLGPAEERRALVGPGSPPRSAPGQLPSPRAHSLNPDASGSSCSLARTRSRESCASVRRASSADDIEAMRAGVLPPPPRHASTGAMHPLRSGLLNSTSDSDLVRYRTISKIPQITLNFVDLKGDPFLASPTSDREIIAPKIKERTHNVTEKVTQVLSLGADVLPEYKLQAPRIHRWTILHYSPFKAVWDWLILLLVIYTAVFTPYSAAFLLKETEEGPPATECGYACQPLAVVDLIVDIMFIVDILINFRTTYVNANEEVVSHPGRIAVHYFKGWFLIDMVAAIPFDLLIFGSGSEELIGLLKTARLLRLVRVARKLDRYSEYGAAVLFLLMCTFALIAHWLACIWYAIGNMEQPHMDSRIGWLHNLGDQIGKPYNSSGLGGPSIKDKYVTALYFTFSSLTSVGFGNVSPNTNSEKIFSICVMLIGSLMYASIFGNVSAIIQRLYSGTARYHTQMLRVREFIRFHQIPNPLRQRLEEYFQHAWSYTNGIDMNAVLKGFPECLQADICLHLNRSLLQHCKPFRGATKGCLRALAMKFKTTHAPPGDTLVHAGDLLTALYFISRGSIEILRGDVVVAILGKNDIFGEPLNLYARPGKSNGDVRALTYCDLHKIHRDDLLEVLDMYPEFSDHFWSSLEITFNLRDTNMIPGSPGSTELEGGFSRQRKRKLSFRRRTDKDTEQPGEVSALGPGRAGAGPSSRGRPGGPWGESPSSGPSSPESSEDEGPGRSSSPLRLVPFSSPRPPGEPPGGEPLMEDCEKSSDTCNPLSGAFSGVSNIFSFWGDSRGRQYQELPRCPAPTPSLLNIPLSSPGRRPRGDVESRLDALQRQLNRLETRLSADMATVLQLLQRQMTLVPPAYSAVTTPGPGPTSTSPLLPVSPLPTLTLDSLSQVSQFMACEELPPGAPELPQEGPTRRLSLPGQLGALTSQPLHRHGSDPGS
Chain of Cytochrome P450 3A4 (P08684 whole entry): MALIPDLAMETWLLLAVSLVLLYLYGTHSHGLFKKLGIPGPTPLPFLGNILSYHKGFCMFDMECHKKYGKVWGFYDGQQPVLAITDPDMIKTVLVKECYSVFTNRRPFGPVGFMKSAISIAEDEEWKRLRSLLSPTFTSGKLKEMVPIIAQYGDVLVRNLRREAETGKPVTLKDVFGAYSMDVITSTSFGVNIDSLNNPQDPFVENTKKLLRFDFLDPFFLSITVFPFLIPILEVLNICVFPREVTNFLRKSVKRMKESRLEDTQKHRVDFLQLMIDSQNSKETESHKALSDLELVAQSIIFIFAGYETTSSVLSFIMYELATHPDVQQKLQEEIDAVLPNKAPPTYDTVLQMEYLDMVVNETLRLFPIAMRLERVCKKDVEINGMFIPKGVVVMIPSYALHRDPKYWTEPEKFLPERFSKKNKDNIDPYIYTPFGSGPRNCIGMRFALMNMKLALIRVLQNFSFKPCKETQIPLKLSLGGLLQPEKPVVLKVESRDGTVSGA

NC(=O)[C@@H](CCC(F)(F)F)N(CC12CC(c3ncon3)(C1)C2)S(=O)(=O)c1ccc(Cl)cc1
Activity (Mus musculus [1]): 31% | Activity (Mus musculus [2]): 64% | AUC(0-t) [3]: 14.3 µM·h | AUC(0-t) [4]: 12 µM·h | AUC(0-t) [5]: 0.118 µM·h | fraction unbound [6]: 0.0354 | fraction unbound [7]: 0.026 | CLt/F (Hepatocyte): < 3.8 µL/min | Papp A→B [8]: 19.3 ×10⁻⁶ cm/s | solubility kinetic [9]: 216 µM (≈ 106 µg/mL) | solubility thermodynamic [10]: 19.7 µM (≈ 9.71 µg/mL) | efflux ratio (P-gp): 1.66 | inhibition (INH) (Cytochrome P450 2C19): Not Active | inhibition (INH) (Cytochrome P450 2D6): Not Active | inhibition (INH) (Cytochrome P450 3A4): Not Active | Activity [11]: Not Active | Drug metabolism (Liver microsomes): Not Active | Cmax [12]: 1.86 µM | Tmax [13]: 2 h | AUC(0-t) at 24 h [14]: 2.54 µM·h | AUC(0-t) at 24 h [15]: 19.4 µM·h | half-life [16]: 2.18 h | clearance [17]: 13.3 mL/min/kg | Vd [18]: 2.12 L/kg | bioavailability [19]: 100% | Kp [20]: 0.61 | Ratio [21]: 0.34 | Cmax [22]: 6.48 µM | Tmax [23]: 1 h | Cmax [24]: 5.6 µM | Tmax [25]: 1 h | Ratio [26]: 0.62 | Cmax [27]: 0.053 µM | Activity (Mus musculus [28]): 64% | IC50 (Gamma-secretase): 178 pM
